Assay results gathered from unrelated publications.
Protocols differ between the studies behind these lines.
EGFR: Epidermal growth factor receptor (EGFR, Homo sapiens, UniProt P00533)
EGFR L858R/T790M: Epidermal growth factor receptor (EGFR, Homo sapiens, UniProt P00533, L858R/T790M)

| Structure (SMILES) | target | assay | setting | endpoint | result |
| --- | --- | --- | --- | --- | --- |
| CO[C@@H]1[C@H](N(C)C(=O)c2ccccc2)C[C@H]2O[C@]1(C)n1c3ccccc3c3c4c(c5c6ccccc6n2c5c31)C(=O)NC4 | Epidermal growth factor receptor (EGFR, Homo sapiens, UniProt P00533, del747-752/P753S) | enzyme activity, inhibitor | 1 µM | inhibition | 10% |
| COc1ccc2[nH]c3c4[nH]c5ccc(OC)cc5c4c4c(c3c2c1)C(=O)NC4=O | Epidermal growth factor receptor (EGFR, Homo sapiens, UniProt P00533, L861Q) | binding | 1 µM | remaining binding | 71% |
| CS(=O)(=NC#N)c1ccccc1Nc1nc(Nc2ccnc(CO)c2)ncc1Cl (stereo not drawn) | EGFR | enzyme activity, inhibitor, radiometric | 1 µM | remaining activity | 99.4% |
| Cc1ccc(NC(=O)c2ccnc(C(F)(F)F)c2)cc1-c1cc(OCCO)nc(N2CCOCC2)c1 | EGFR L858R/T790M | binding | 1 µM | remaining binding | 84% |
| CC#CC(=O)N1CCC[C@H]1c1nc(-c2ccc(C(=O)Nc3ccccn3)cc2)c2c(N)nccn12 | Epidermal growth factor receptor (EGFR, Homo sapiens, UniProt P00533, del746-750) | enzyme activity, inhibitor | 1 µM | inhibition | 0% |
| C#Cc1cnc(Nc2ccc(CO)nc2)nc1Nc1ccccc1S(C)(=O)=NC#N (stereo not drawn) | EGFR | enzyme activity, inhibitor, radiometric | 1 µM | remaining activity | 75.6% |
| C=CC(=O)N1CCC([C@@H]2CCNc3c(C(N)=O)c(-c4ccc(Oc5ccccc5)cc4)nn32)CC1 | Epidermal growth factor receptor (EGFR, Homo sapiens, UniProt P00533, G719S) | cell-free assay | 1 µM | inhibition | 95% |
| C[C@H]1CC[C@H](n2c3cnccc3c3cnc(Nc4ccc5c(n4)CCN(C(=O)CO)C5)nc32)CC1 | EGFR L858R/T790M | cell-free assay | 1 µM | remaining signal | 93% |
| C1=C/COCc2cc(ccc2OCCN2CCCC2)Nc2nccc(n2)-c2cccc(c2)COC/1 | Epidermal growth factor receptor (EGFR, Homo sapiens, UniProt P00533, A750P/del747-749) | binding | 0.1 µM | remaining binding | 67% |
| CN1CCN(C(=O)c2ccc(NC(=O)Nc3ccc(N(C)c4ccnc(Nc5ccc(CS(C)(=O)=O)cc5)n4)cc3)cc2)CC1 | Epidermal growth factor receptor (EGFR, Homo sapiens, UniProt P00533, L858R) | binding | 1 µM | remaining binding | 92% |
| C#Cc1cnc(Nc2ccc(CO)cc2)nc1Nc1ccccc1C(=O)NC | EGFR | enzyme activity, inhibitor, radiometric | 1 µM | remaining activity | 10.1% |
| COc1ccc2oc(-c3ccc4nc(N)oc4c3)c/c(=N\c3ccccc3NC(=O)CCN)c2c1 | Epidermal growth factor receptor (EGFR, Homo sapiens, UniProt P00533, T790M) | cell-free assay | 1 µM | remaining signal | 99% |
